Data: ChEMBL document CHEMBL4513216, “Probing the Open Global Health Chemical Diversity Library for Multistage-Active Starting Points for Next-Generation Antimalarials” (ACS Infect Dis, 2020)

Test: Toxicity liver stage against HepG2, at 10uM
Assay type: cell-based
Design: test concentration 10 uM, cell line HepG2-A16-CD81EGFP
Settings: human, HepG2-A16-CD81EGFP cells; read-out: INHIBITION
Procedure, shortened: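 Uninfected HepG2-A16-CD81EGFP cells, 3 × 10^3 per well, 1536-well, plated on prespotted compound at 10 μM final, parasite-free screening media added to match infected plates; puromycin 10 μM positive, DMSO 0.5% negative; run in parallel with 48 h PbLuc assay at 37 °C, 5% CO2; viability by CellTiter-Glo luminescence, normalized to controls.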
In the case of `CCOc1cc(F)ccc1NC(=O)NCC(c1cnn(C)c1)N(C)C` (configuration not stated), the cytotoxicity at 10 µM is reported as 5.09%. In the case of `CC(C)c1noc(-c2ccc(NCCCC3CCOC3)nc2)n1` (configuration not stated), the cytotoxicity at 10 µM is reported as -7.37%. `Cn1ccc(C(=O)N2CCCN(CCCc3ccccc3)CC2)cc1=O` gave a cytotoxicity at 10 µM of -0.942%. `OCC1(CC2CCCCO2)CCN(c2cnc3ccccc3n2)CC1` (configuration not stated) showed a cytotoxicity at 10 µM of 21.1%. For `O=C(c1ccco1)N1CCCC2(C1)CN(c1nncs1)CCO2` (configuration not stated), the cytotoxicity at 10 µM was -99.3%. `CC(NCc1cnc(N2CCN(C)CC2)nc1)c1ccc(F)cc1` (configuration not stated) showed a cytotoxicity at 10 µM of -5.26%. Compound `CC(C)c1ccc(O)c(C(=O)NCc2cc[nH]n2)c1` has a cytotoxicity at 10 µM of -1.49%. In the case of `CN(Cc1ccc(F)cc1)CC1(O)CCCN(CC(C)(C)C)C1=O` (configuration not stated), the cytotoxicity at 10 µM is reported as -9.35%. Work on `O=C(c1ccoc1)N1CCC(NCc2ccccc2-n2ccnc2)CC1` yielded a cytotoxicity at 10 µM of 5.89%. `Cc1ccc([C@@H]2CN(C(=O)c3ccoc3C)C[C@H]2NC(=O)C2CC2)cc1` gave a cytotoxicity at 10 µM of 4.22%. Work on `O=C1CO[C@H]2CN(S(=O)(=O)c3ccccc3)C[C@H]2N1Cc1ccccn1` yielded a cytotoxicity at 10 µM of -1.11%. Compound `CCn1ncnc1CN1CCc2[nH]cnc2C1Cc1ccccc1` (configuration not stated) has a cytotoxicity at 10 µM of -4.94%. For `CN1CC2(COCCN(C(=O)c3ccco3)C2)OCC1=O` (configuration not stated), the cytotoxicity at 10 µM was 2.33%. For `OCC1N(Cc2ccc(F)cc2)C2CCC1(O)CC2` (configuration not stated), the cytotoxicity at 10 µM was 8.05%. In the case of `CN1CCCN(C(=O)c2cccn2-c2ccc3c(c2)OCCO3)CC1`, the cytotoxicity at 10 µM is reported as 1.03%. For `Cc1ccc(CN2CCCC3(CCCN3S(C)(=O)=O)C2)s1` (configuration not stated), the cytotoxicity at 10 µM was -97.9%. For `COc1ccc(CN2C[C@@H]3C[C@H](C(=O)Nc4cccnc4)[C@H](C2)O3)cc1`, the cytotoxicity at 10 µM was -72.4%. Work on `CCn1ncc2c1C(COCC1CC1)CN(C(=O)c1cccs1)C2` (configuration not stated) yielded a cytotoxicity at 10 µM of -7.64%. `CN(C)C(=O)C1(C)CN(Cc2cn(C)c3ccccc23)CCO1` (configuration not stated) showed a cytotoxicity at 10 µM of 1.78%. In the case of `COC(=O)[C@H](C)NC(=O)c1nc(C2CC2)n(-c2ccccc2Cl)n1`, the cytotoxicity at 10 µM is reported as -1.76%. Work on `c1ccc(C2CCCN2Cc2nc(-c3cnccn3)no2)nc1` (configuration not stated) yielded a cytotoxicity at 10 µM of -0.5%. Compound `COC[C@]1(O)CCN(C2CCN(c3ccc(OC)cc3)CC2)CC1(C)C` has a cytotoxicity at 10 µM of -3.17%. Compound `Cn1nnc2c1CCN(Cc1ccccc1)C2COCC1CC1` (configuration not stated) has a cytotoxicity at 10 µM of 3.24%. `Cn1cc(C2CCCN2C(=O)CCCc2cccs2)cn1` (configuration not stated) showed a cytotoxicity at 10 µM of -2.12%. In the case of `Cc1nn(C)c(N(C)C)c1CNCc1ccc(OCC(N)=O)cc1`, the cytotoxicity at 10 µM is reported as 1.25%. `CN(Cc1ccccc1)c1cnn(CC2CCCCO2)c(=O)c1` (configuration not stated) showed a cytotoxicity at 10 µM of 0.992%. Work on `O=c1[nH]c(NCc2cccc(OC(F)F)c2)nc2c1CCNC2` yielded a cytotoxicity at 10 µM of 2.47%. Compound `Cc1nc2n(n1)CC(Nc1cc(C(F)(F)F)nc3ncnn13)CC2` (configuration not stated) has a cytotoxicity at 10 µM of -1.27%. `CCCn1nc2c(cc1=O)CN(Cc1nc(CCOC)no1)CC2` gave a cytotoxicity at 10 µM of -2.7%. Compound `O=C(Cn1ccc2ncccc2c1=O)N1CCCCC1` has a cytotoxicity at 10 µM of -7%. In the case of `O=C(CN1C=Nc2ccccc2S1(=O)=O)NCC1CC1`, the cytotoxicity at 10 µM is reported as -10.2%. For `CCN1CCCC(c2c(-c3ccccc3)ncn2CCCO)C1` (configuration not stated), the cytotoxicity at 10 µM was -3.41%. With `COc1ncc(NCc2cc(C#N)cs2)cc1C(N)=O` the cytotoxicity at 10 µM was 3.8%. For `COc1nc2c(cc1C(=O)N(C)Cc1n[nH]c3c1CCCC3)CCC2`, the cytotoxicity at 10 µM was -1.89%. In the case of `COc1c(C)cnc(CNC(=O)c2cc(C)nc3onc(C)c23)c1C`, the cytotoxicity at 10 µM is reported as -0.947%. `COC(=O)C1CCN(c2cc(C)nc(-c3ccncc3)n2)CC1` showed a cytotoxicity at 10 µM of 2.76%. Compound `Cc1cc(NC(=O)C2CN(Cc3ccccc3)CCO2)ccn1` (configuration not stated) has a cytotoxicity at 10 µM of 54.9%. With `CC1(C)CCN1C(=O)c1cc(F)cc2[nH]cnc12` the cytotoxicity at 10 µM was -7.09%. `Cn1cc(C2CCCN2C(=O)Cn2ccc3ccccc32)cn1` (configuration not stated) showed a cytotoxicity at 10 µM of 5.08%. In the case of `CCOc1ccc(CN(C)C2CCN(c3cc(C)nn3C)C2=O)cc1` (configuration not stated), the cytotoxicity at 10 µM is reported as 1.66%. With `CN1CCN(c2nc(-c3cnn(C)c3)cs2)CC1` the cytotoxicity at 10 µM was -0.186%. For `CCn1c(C2CCCN(Cc3nccn3CCOC)C2)nn(C)c1=O` (configuration not stated), the cytotoxicity at 10 µM was 7.3%. With `CS(=O)(=O)NC[C@@H]1OC[C@H]2CN(Cc3ccsc3)CC[C@H]21` the cytotoxicity at 10 µM was 14.3%. In the case of `Cc1nc(CN2CC(CCCc3ccccn3)(C(=O)N(C)C)C2)co1`, the cytotoxicity at 10 µM is reported as 7.43%. `CSc1ccc(OC(C)C(=O)Nc2cc(C)n[nH]2)cc1` (configuration not stated) gave a cytotoxicity at 10 µM of 8.64%. `Cc1ccc(C(=O)N2C[C@@H]3CN(S(C)(=O)=O)CCO[C@@H]3C2)s1` showed a cytotoxicity at 10 µM of -4.75%. Work on `CNC(=O)C1CCCCN1C(=O)CCn1cnc2sccc2c1=O` (configuration not stated) yielded a cytotoxicity at 10 µM of -7.18%. Compound `O=C(CCn1cncn1)NCC(c1ccco1)N1CCCC1` (configuration not stated) has a cytotoxicity at 10 µM of -3.62%. `CC(C)c1nc(C2CCCN2CCN2CCCCC2)no1` (configuration not stated) gave a cytotoxicity at 10 µM of -4.58%. `CN1CCN(C(=O)C2(NC(N)=O)CCCCC2)Cc2ccccc21` gave a cytotoxicity at 10 µM of -6.32%. `CCOC(=O)CNC(=O)NCc1cccn1Cc1ccccc1C` showed a cytotoxicity at 10 µM of 4.9%. Compound `Cc1cc(C)cc(C(=O)NCCCC2(C3OCCO3)CCOCC2)c1` has a cytotoxicity at 10 µM of 9.4%. With `CC(C)c1nnc2n1CCN(Cc1nc(-c3ccoc3)no1)C2` the cytotoxicity at 10 µM was -3.69%. Work on `O=C(N1CCOCC1)[C@@]12CCO[C@@H]1CCN(CC1CCC1)C2` yielded a cytotoxicity at 10 µM of 11.1%. Work on `Cc1cc(N2CCC(c3nccn3Cc3cscn3)CC2)ccn1` yielded a cytotoxicity at 10 µM of -4.72%. Work on `Cc1ccc(OCC2CCCN(Cc3ccc(CO)o3)C2)cc1` (configuration not stated) yielded a cytotoxicity at 10 µM of 5.66%. `c1cnc(N2CCOCC3(CCCN(c4nncs4)C3)C2)cn1` (configuration not stated) gave a cytotoxicity at 10 µM of 3.92%. `Cc1cc(C)c2cc(CNC(C)C)c3nn(C)c(=O)n3c2c1` showed a cytotoxicity at 10 µM of -5%. For `COc1ccccc1OC1CN(C(=O)C(c2ccc(F)cc2)N(C)C)C1` (configuration not stated), the cytotoxicity at 10 µM was 1.42%. In the case of `CCc1noc(CN(C)CC(c2cccs2)N2CCOCC2)n1` (configuration not stated), the cytotoxicity at 10 µM is reported as -4.56%. `O=C1CCC(c2nc(C3CCN(C(=O)C4CC4)CC3)no2)N1` (configuration not stated) gave a cytotoxicity at 10 µM of -1.7%. With `Nc1ncncc1-c1noc([C@@H]2CCCN2CC2CC2)n1` the cytotoxicity at 10 µM was -1.18%. In the case of `CSCCC(=O)N1CCCC(c2ncc[nH]2)C1` (configuration not stated), the cytotoxicity at 10 µM is reported as -1.64%. Work on `Cc1nsc(NC2CCN(c3ccccc3OC(F)F)C2=O)n1` (configuration not stated) yielded a cytotoxicity at 10 µM of 2.14%. In the case of `O=C(CO)N1C[C@H]2CN(Cc3cccc(F)c3)C(=O)[C@H]2C1`, the cytotoxicity at 10 µM is reported as -82.3%. For `CCC(C)N(Cc1ccncc1)Cc1ccccc1Cn1cccn1` (configuration not stated), the cytotoxicity at 10 µM was -44.4%. `c1cnc(-c2nc(CN3CCC(c4ccn[nH]4)CC3)cs2)nc1` gave a cytotoxicity at 10 µM of -2.97%. `COc1cccc2c1OCC(C(=O)NCc1c(C)noc1C)C2` (configuration not stated) showed a cytotoxicity at 10 µM of -15.5%. With `CSC(C)(C)CNC(=O)Nc1cccc(-c2nccn2C)c1` the cytotoxicity at 10 µM was -3.13%. Work on `Cc1ccc(C(=O)NCCCn2cccn2)c(=O)[nH]1` yielded a cytotoxicity at 10 µM of 3.54%. `CC(=O)N1CCN(Cc2ccc(Cl)c(F)c2)CC(O)C1` (configuration not stated) showed a cytotoxicity at 10 µM of -1.48%. In the case of `CCC1(c2ccc(NS(=O)(=O)c3cccs3)cc2)CCC(=O)NC1=O` (configuration not stated), the cytotoxicity at 10 µM is reported as -8.55%. `CCN(CC)S(=O)(=O)CC(=O)Nc1ccsc1` gave a cytotoxicity at 10 µM of -2.77%. In the case of `CCNC(=O)NC1CCCN(c2ccc(C)cc2)C1=O` (configuration not stated), the cytotoxicity at 10 µM is reported as 0.732%. Compound `COC(=O)c1ccc(S(=O)(=O)NCC(C)(O)c2cccs2)cc1` (configuration not stated) has a cytotoxicity at 10 µM of -6.87%. Work on `Cn1cc(C2CCCN2C(=O)c2ccc(Br)o2)cn1` (configuration not stated) yielded a cytotoxicity at 10 µM of -3.32%. With `COc1c(C)cnc(CN2CCC(N(C)C(=O)C3CC3)CC2)c1C` the cytotoxicity at 10 µM was -2.74%. `O=C(CN1CCN(CCO)CC1)NCCc1c(F)cccc1F` gave a cytotoxicity at 10 µM of -9.83%. Compound `CCOCCN1CCN(CC(O)c2cc(Cl)ccc2Cl)CC1` (configuration not stated) has a cytotoxicity at 10 µM of 0.858%. With `Cc1nc(C)c(CN2CCC(N(C)Cc3noc(C4CC4)n3)C2)s1` (configuration not stated) the cytotoxicity at 10 µM was -20%. With `CC(C)OCCCNC(=O)CS(=O)(=O)Cc1ccc(C(C)(C)C)cc1` the cytotoxicity at 10 µM was 4.92%. `CNC(=O)COc1ccccc1CNC1CCc2nc(C)nn2C1` (configuration not stated) gave a cytotoxicity at 10 µM of 6.56%.
